Compound activity deposited in PubChem by several laboratories.
MBD2 inh: inhibitors of MBD2 binding to methylated DNA, primary screen, biochemical, TR-FRET, DNA-binding domain, human; 370,000 compounds, 0.31% hits; inhibition, % at 4.4 µM; MBD2 binding to methylated oligonucleotide; Methyl-CpG-binding domain protein 2 (Homo sapiens), Q9UBB5; in the data active = inhibition above about 13%
Beta2AR agonist: beta2AR agonists driving receptor internalization, primary screen, cell-based, FAP fluorogen, flow cytometry; Am2.2-beta2AR cells; response, % (no concentration beside the values); 340,000 compounds, 0.43% hits; AID 504454, 2011;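 active = response above a set limit, near 3 SD of response in nonfluorescent compounds, cut at about 42% in these data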
Arrestin-AP2 inh: inhibitors of beta-arrestin/AP2 binding, primary screen, biochemical, GPCR trafficking, flow cytometry. beta-arrestin 1 C-terminal peptide binding to AP2 beta2-adaptin appendage (human). FITC-arrestin peptide / GST-AP2 beads; AP2 beta2 appendage carries R879A mutation. inhibition, % at 10 µM. 340,000 compounds, 0.31% hits. AID 504490, 2011;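 active = inhibition above a set limit, near 3 SD of compounds lacking own fluorescence, cut at about 54% in these data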;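 also: plate controls were DMSO wells for no effect and 5 µM unlabelled arrestin peptide for full effect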
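System: GST-AP2 R879A glutathione beads. Medium: PBS with 0.05% Tween 20 and 0.1% BSA. Also added: FITC-arrestin peptide, 50 nM. Incubation: 12 min plus 1 h, RT. Measured by: high-throughput flow cytometry of beads, ex 488, em 535 nm. Evaluation: percent drop in bead-associated FITC signal.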
ABHD5 PLIN5 PPI: ABHD5-PLIN5 interaction inhibitors, primary screen, cell lysate, split luciferase complementation, luminescence; Perilipin-5 (Homo sapiens) + 1-acylglycerol-3-phosphate O-acyltransferase ABHD5 (Homo …; inhibition, % at 4 µM; AID 602281, 2012; 360,000 compounds, 0.78% hits; Split G. princeps luciferase complementation, 4 h;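 active = inhibition above the mean inhibition across every tested compound plus 3 SD, cut at about 22% in these data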;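 also: 0% = DMSO only wells and the 100% control is not disclosed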
Rin1-Abl PPI inh: inhibitors of Rin1-Abl protein binding, primary screen, biochemical, TR-FRET; Tyrosine-protein kinase ABL1 (Homo sapiens) + Ras and Rab interactor 1 (Homo sapiens), …; inhibition, % at 7.35 µM; 360,000 compounds, 0.4% hits; in the data active = inhibition above about 5%, passing the limit was not always enough
UHRF1 MBD2 ctr: UHRF1 methylated DNA binding inhibitors, primary screen, counter-screen for MBD2 inhibitor project, biochemical, TR-FRET, human UHRF1, single concentration; 370,000 compounds, 0.75% hits; UHRF1 binding to methylated oligo; E3 ubiquitin-protein ligase UHRF1 (Homo sapiens), Q96T88; inhibition, % at 4.4 µM; AID 687016, 2013; in the data active = inhibition above about 21%;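 also: UHRF1 SRA domain binding a hemimethylated CpG hairpin DNA probe; 0% = median of test compound wells and 100% = reference inhibitor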
B2AR ag CP1: beta2AR agonists via receptor internalization, confirmation, cell-based, FAP fluorogen, flow cytometry, single point, cherry pick 1. shares compounds with Beta2AR agonist. Am2.2-beta2AR cells, FAP surface receptor; active compounds read low. percent response (surface receptor), % at 10 µM. 1,100 compounds, 25% hits. AID 540358, 2011;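 active = surface receptor percent response at or below 58%, roughly 3 SD from nonfluorescent compounds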
FAP fluor counter: counter-screen for beta-2AR agonists: fluorescence in Am2.2 cells. FAP fluorogen flow cytometry, fluorescence counterscreen; active compounds read low. shares compounds with Beta2AR agonist. AID 588765. 1,100 tested, under 10 active. calls only at 10 µM;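 active = percent response below a set limit in fluorescence channel 1 and below 50% in channel 8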
Starred values were filed as active, the others as inactive; i = inactive; . = no result given. Sampled rows, rich in hits. Any-hit rate of the full collection: about 2.5%.

SMILES | MBD2 inh | Beta2AR agonist | Arrestin-AP2 inh | ABHD5 PLIN5 PPI | Rin1-Abl PPI inh | UHRF1 MBD2 ctr | B2AR ag CP1 | FAP fluor counter
O=C(NC1=C(Nc2ccc(Cl)cc2)C(=O)c2ccccc2C1=O)c1ccccc1 | -8.8 | -3.0 | 16.8 | -8.7 | -9.9 | 4.5 | . | .
O=C(NCCCN1CCCC1=O)c1cc2ccccc2o1 | -4.9 | 3.6 | 2.7 | 10.2 | 0.2 | -0.5 | . | .
CCC(=O)N1CCc2cc(Br)cc(S(=O)(=O)N(C)c3ccc(OC)cc3)c21 | -6.0 | 100.9* | 0.0 | 5.5 | 3.0 | 0.3 | 19.2* | i
COC(=O)[C@]12C[C@H](CC(=O)NCc3cccc4ccccc34)C(=O)N(CCC3=CCCCC3)C1=C[C@H](C(C)C)O[C@@H]2C1CC1 | 1.9 | . | . | . | . | -1.1 | . | .
CN(CC(=O)N1CCN(c2ccccn2)CC1)S(=O)(=O)c1ccc(Br)cc1 | 1.6 | 106.7* | -5.2 | 2.9 | -2.1 | 0.1 | 27.0* | i
COc1ccc(S(=O)(=O)N(CCc2ccccc2)CC(=O)O)cc1 | -1.1 | 51.2* | 1.0 | -1.3 | -3.3 | -0.5 | 101.8 | i
CC(C)(C)OC(=O)N1CC2(CCCCC2)CC1Cc1ccc(C(F)(F)F)cc1 (centres undefined) | -0.6 | . | . | -9.5 | -4.1 | 0.7 | 100.1 | i
COc1ccc(C(C(=O)N(C)C2CCCC2)N(Cc2ccc(F)cc2)C(=O)c2csc3ccc(Cl)cc23)cc1OC (centres undefined) | -4.9 | . | . | . | . | -2.8 | . | .
COC(=O)CS(=O)(=O)c1ccsc1C(=O)Nc1ccc(F)c(F)c1 | 4.5 | 46.6* | 1.7 | -7.4 | 0.5 | 1.9 | 100.8 | i
Cn1c(=O)c2ccccc2n2c(CCl)nnc12 | 2.4 | 8.9 | -12.6 | 22.9* | 4.2 | 0.9 | . | .
O=C(COc1ccc(S(=O)(=O)N2CCOCC2)cc1)Nc1ccccc1C(F)(F)F | 0.3 | -6.7 | 11.5 | 1.9 | -2.9 | 1.0 | 112.3 | i
COc1ccc(/C=C2\SC(=O)NC2=S)cc1OC | -8.5 | 18.9 | 0.0 | -7.6 | -0.1 | -18.5 | . | .
CN(C)CCNC(=O)c1cccc2ccc(-c3ccc(-c4ccccc4)cc3)nc12 | 2.5 | -0.5 | -6.5 | 10.9 | -3.4 | 37.3* | . | .
CN(Cc1ccccc1)C(=O)OCc1cn(Cc2cc(F)ccc2F)nn1 | -3.7 | . | . | . | . | 0.5 | . | .
CCOc1ccc(C(=O)/C=C/c2cc(OC)c(OC)c(OC)c2)cc1 | -6.9 | 10.6 | 16.8 | 4.1 | -2.4 | -1.4 | . | .
COC(=O)[C@]12C[C@H](CC(=O)NCc3cccs3)C(=O)N(Cc3ccco3)C1=C[C@H](C1CCCC1)O[C@@H]2C | -1.2 | . | . | . | . | -2.6 | . | .
CC(=O)c1cccc(NC(=O)COc2ccc(S(=O)(=O)N3CCCCC3)cc2)c1 | 4.3 | 2.1 | 1.0 | -4.2 | -4.4 | 5.3 | 112.6 | i
CC(=O)C1C(c2ccc(OC(F)F)cc2)NC(=O)NC1(O)C(F)(F)F (centres undefined) | -5.6 | 9.3 | 19.9 | -4.4 | 4.0 | -0.8 | . | .
CC(C)(C)c1ccc(-c2csc(N3CCC(C(N)=O)CC3)n2)cc1 | -0.2 | . | . | . | . | -0.4 | . | .
CCOC(=O)CSCC(=O)N1CCC(Cc2ccccc2)CC1 | 3.7 | 65.6* | 28.8 | -0.1 | 0.1 | -1.3 | 90.3 | i
CCN(CC)c1ccc(NC(=O)c2cc(OC)cc(OC)c2)c(C)c1 | -9.2 | 55.2* | -0.5 | -1.4 | 1.1 | -5.4 | 77.9 | i
C[C@H](NCCc1ccc(O)cc1)[C@H](O)c1ccc(O)cc1 | 0.6 | -3.2 | -1.0 | -6.0 | 2.1 | 0.0 | 124.0 | i
Cc1cc(/C=C2\SC(=O)NC2=O)c(C)n1-c1ccc(N2CCOCC2)cc1 | -1.6 | 11.3 | -8.4 | 5.2 | -3.0 | -1.3 | . | .
CCOC(=O)Cn1cnc(C)c1 | -0.8 | 0.2 | 3.4 | -5.2 | 1.7 | 1.1 | . | .
COc1ccc([C@H]2OC(=O)C[C@@H]2C(=O)N2CCN(c3ccccc3Cl)CC2)cc1OC | -0.4 | . | . | . | . | -0.7 | . | .
SMILES | MBD2 inh | Beta2AR agonist | Arrestin-AP2 inh | ABHD5 PLIN5 PPI | Rin1-Abl PPI inh | UHRF1 MBD2 ctr | B2AR ag CP1 | FAP fluor counter
O=c1nc(-c2ccccc2)c2ccccc2[nH]1 | 2.3 | 60.4* | 10.1 | 0.4 | 1.5 | 3.2 | 112.8 | i
CSC1=NSC2=NC(=O)/C(=C\c3ccc(OC(=O)c4ccco4)cc3)C(=N)N12 | -0.3 | 43.3* | 24.4 | -9.9 | -0.3 | -2.5 | . | .
COc1cc(NC(=O)n2ncc3cc(Cl)ccc32)cc(OC)c1 | 2.0 | -2.7 | 5.8 | -5.5 | -1.3 | -1.0 | . | .
CN(C)CCNC(=O)c1sc2cccc(F)c2c1Cl | -8.6 | 3.7 | 13.5 | 0.9 | -0.1 | -5.2 | . | .
O=C(O)c1cnn2c(-c3ccc(F)cc3)ccnc12 | 3.6 | 8.0 | -4.6 | 3.4 | 3.9 | 3.1 | . | .
COc1ccc(OC)c(S(=O)(=O)N(C)CC(=O)N2CCN(c3ccc(F)cc3)CC2)c1 | 3.6 | -16.1 | 7.3 | -2.4 | -5.0 | -0.4 | 99.9 | i
COC(=O)c1[nH]c2ccccc2c1NS(=O)(=O)c1ccc(F)c(C)c1 | 0.5 | 0.4 | 23.1 | -2.8 | -0.3 | 5.2 | . | .
CCCCNS(=O)(=O)/C=C/c1ccc(OC)cc1CNC(=O)OC(C)(C)C | 6.4 | . | . | . | . | 1.3 | . | .
O=C1CC(C(=O)Nc2ccc(C(=O)N3CCOCC3)cc2)C2(CCCCC2)O1 (centres undefined) | -2.2 | 51.8* | 19.7 | 1.7 | 1.8 | -0.7 | 136.1 | i
S=C(Nc1ccccc1)Nc1nccs1 | 1.6 | -0.2 | 1.8 | -6.6 | -1.2 | 2.7 | 94.0 | i
CCCC1Nc2ccc(C(=O)O)cc2C2C=CCC12 (centres undefined) | . | -5.3 | 9.8 | 8.6 | 2.5 | . | . | .
COc1ccc(OCC(=O)Nc2ccc3c(c2)nc(CCN2CCCC2)n3C)cc1 | 3.2 | 8.5 | -3.1 | 11.6 | 1.0 | -1.7 | . | .
COc1ccc(-c2nn(-c3ccccc3)cc2C(=O)Nc2nccs2)cc1 | 0.0 | 42.9* | -3.4 | 3.5 | -2.5 | 4.2 | 153.8 | i
